Test results reported in PubChem BioAssay.
Active and inactive are the calls of the source.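 How the source made its calls, unless noted: active means NADPH fluorescence slope more negative than the mean of all samples by about 3 SD, 99.7% confidence; inactive means the rest.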

Columns and labels:
[1] = inhibitors of TNFa-induced NFkB p65 translocation, primary screen, imaging, HUVEC, MLSMR starter and 10KST1 sets (AID 438;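 active means inhibition above 20% together with a positive visual image hit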;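 further: compound added about 3h40 before a 20 min TNFalpha stimulation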;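 on inhibition: signal is the nuclear over cytoplasmic p65 intensity ratio per well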); settings: HUVEC TNFa-induced p65 nuclear translocation; cell count: measured here: nuclei count (cytotoxicity indicator), at 2.08 µM; inhibition: at 2 µM, stronger effect = higher value, 0% TNFa-plus-vehicle, 100% no-TNFa wells
[2] = inhibitors of mutant huntingtin aggregation, primary screen, imaging, exon1htt(103Q)mCFP cells, high-content imaging (AID 483;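 active means visual image review flags a hit and inhibition of aggregation exceeds 20%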;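 further: compound exposure lasted 3 days before fixation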;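 on nuclei count: percent of the per-plate median nuclei count of sample wells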); settings: exon1htt(103Q)mCFP cell line, aggregate imaging, at 2 µM; inhibition of aggregation: stronger effect = higher value; nuclei count: measured here: cell count, toxicity
[3] = inhibitors of E-selectin induction by TNFa, primary screen, imaging, HUVEC, immunofluorescence, MLSMR starter and 10KST1 sets (AID 487;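 active means visually confirmed hit in the image check and inhibition above 20%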;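 on inhibition: signal is fraction of cell area covered by stained E-selectin grains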;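 on nuclei count: 100% = median nuclei count of all wells on the same plate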); settings: HUVEC TNFalpha-induced E-selectin immunofluorescence imaging, at 2 µM; inhibition: stronger effect = higher value; nuclei count: measured here: cell number, toxicity
[4] = target: Voltage-gated potassium channel subunit beta-2 (Rattus norvegicus) (UniProt P62483); assay: KvBeta enzyme negative modulators, primary screen, biochemical, NADPH fluorescence (AID 622;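 active means fluorescence slope higher than the sample average by over 3 SD, cut at about -0.22 in these data, passing the limit was not always enough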;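 further: slope of raw intensity against log time taken from 70 to 1610 s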); settings: recombinant KvBeta, 4-cyanobenzaldehyde reduction, at 10 µM, stronger effect = higher value
Chain of Voltage-gated potassium channel subunit beta-2 (Rattus norvegicus) (P62483 whole entry, looked up): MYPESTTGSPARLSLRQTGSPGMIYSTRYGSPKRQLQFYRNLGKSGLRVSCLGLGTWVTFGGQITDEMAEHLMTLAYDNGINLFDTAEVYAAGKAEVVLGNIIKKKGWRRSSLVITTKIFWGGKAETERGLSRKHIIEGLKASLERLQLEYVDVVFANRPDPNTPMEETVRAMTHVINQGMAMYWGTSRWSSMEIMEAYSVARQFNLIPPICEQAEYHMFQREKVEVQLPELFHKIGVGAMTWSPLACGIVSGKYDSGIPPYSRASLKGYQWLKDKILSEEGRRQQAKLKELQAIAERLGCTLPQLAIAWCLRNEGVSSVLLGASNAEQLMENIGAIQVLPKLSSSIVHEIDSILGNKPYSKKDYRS

[5] = target: Voltage-gated potassium channel subunit beta-2 (Rattus norvegicus) (UniProt P62483); assay: KvBeta positive modulators, primary screen, biochemical, NADPH fluorescence (AID 623); settings: Recombinant KvBeta, NADPH fluorescence decrease slope, 10 min; at 10 µM; stronger effect = lower value;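 further: fluorescence intensity change per second fitted from 20 to 320 s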
[6] = target: Alpha-2C adrenergic receptor (Homo sapiens) (UniProt P18825); assay: modulators of alpha2C/GIRK thallium flux, primary screen, cell-based, HEK293 alpha2C/GIRK1/2 (AID 624;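 active means fluorescence slope after compound addition differing from the mean of all screened samples at 99.7% confidence, in either direction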;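 further: slope of fluorescence ratio to pre-addition baseline per second over 15 to 24 s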); settings: thallium flux BTC fluorescence, at 10 µM, actives lie on both sides
Chain of Alpha-2C adrenergic receptor (Homo sapiens) (P18825 whole entry, looked up): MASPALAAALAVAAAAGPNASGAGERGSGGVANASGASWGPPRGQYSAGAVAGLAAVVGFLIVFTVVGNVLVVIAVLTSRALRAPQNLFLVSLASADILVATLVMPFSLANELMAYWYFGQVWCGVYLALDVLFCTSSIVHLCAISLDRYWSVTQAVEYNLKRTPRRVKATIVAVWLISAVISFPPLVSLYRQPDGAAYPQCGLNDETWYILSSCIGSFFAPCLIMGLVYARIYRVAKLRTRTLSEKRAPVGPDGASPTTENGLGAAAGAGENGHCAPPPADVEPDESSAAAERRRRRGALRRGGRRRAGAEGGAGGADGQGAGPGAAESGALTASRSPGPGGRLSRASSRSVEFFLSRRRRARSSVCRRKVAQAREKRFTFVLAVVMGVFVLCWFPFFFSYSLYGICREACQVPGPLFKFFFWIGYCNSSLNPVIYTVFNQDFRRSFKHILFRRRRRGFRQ

[7] = inhibitors of larval lipid processing in zebrafish, primary screen, whole organism, PED6 fluorescence, gall bladder and intestine (AID 686;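 active means a full or partial loss of lipid-probe fluorescence in the fish gall bladder, intestine or both, judged by eye; inactive means no fluorescence loss, or compound toxic to the fish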;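 further: larvae 5 to 7 days old with five fish per well; signal comes from phospholipase A2 cleavage of quenched PED6 carried via bile; overnight exposure to compound and PED6 before scoring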); settings: Zebrafish larvae PED6 lipid processing, fluorescence scoring; screened at 20 µM (by protocol)
How it was run: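 Doses: 20 µM single dose. Test system: live zebrafish larvae aged 5-7 days, whole organism. Quantity: five larvae per well. Measured by: By-eye fluorescence microscopy. Reagent: ingested quenched lipid PED6 at 100 nM. Read-out: visual per-well fluorescence inhibition score. Times: overnight exposure of larvae to compound plus PED6.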

[8] = inhibitors of Sendai virus-induced IRF3 signaling, primary screen, TLR/RLR signaling modifier project, cell-based, Sendai virus stimulus, luciferase, 10K MLSCN set (AID 602276;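 active means inhibition at or above 50% at 10 µM; inactive means inhibition below 50%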;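 further: firefly luciferase from ISG56 promoter only with Renilla not read in this screen; 0% = Sendai virus plus DMSO and 100% = medium plus DMSO without virus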); settings: HEK293 RL24 IRF3 luciferase reporter, at 10 µM, stronger effect = higher value
[9] = inhibitors of poly I:C-induced TLR3 signaling, primary screen, cell-based, poly I:C stimulus, luciferase, 10K MLSCN set (AID 602277;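 active means inhibition of the reporter signal at or above 50%; inactive means inhibition below 50%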); settings: HEK293-TLR3 RL24 IRF3 luciferase reporter, at 10 µM, stronger effect = higher value

SMILES | cell count [1] | inhibition [1] | inhibition of aggregation [2] | nuclei count [2] [%] | inhibition [3] | nuclei count [3] [%] | fluorescence slope [4] | NADPH fluorescence slope [5] | slope [6] | outcome [7] | inhibition [8] | inhibition [9]
COC(=O)c1sccc1NC(=O)c1ccco1 | 474 | -11.9% (inactive) | 8.2% (inactive) | 90.7 | 19.6% (inactive) | 89.7 | -0.44 (inactive) | -3.5e-05 (inactive) | 0.00438 (inactive) | active; weak signal in gallbladder only | 2.56% (inactive) | -4.04% (inactive)
CC(C(=O)NC(=O)NC1CCCCC1)N1CCN(c2ccccn2)CC1 (centres undefined) | 611 | -16.9% (inactive) | 8.1% (inactive) | 107 | 0.2% (inactive) | 134 | -0.397 (inactive) | -4.4e-05 (inactive) | 0.00612 (inactive) | inactive | 5.51% (inactive) | 9.31% (inactive)
COc1ccc(C(=O)Nc2ccc(Cl)c(Cl)c2)c(OC)n1 | 799 | -7.1% (inactive) | -20.2% (inactive) | 111 | -145% (inactive) | 137 | -0.364 (inactive) | -6.9e-05 (inactive) | 0.00581 (inactive) | inactive | -13.7% (inactive) | -67% (inactive)
Clc1ccc(OCc2nnc(SCCN3CCCCC3)n2Cc2ccco2)cc1 | 587 | -2.7% (inactive) | 6% (inactive) | 98.8 | 45.2% (inactive) | 88.3 | -0.28 (inactive) | -1.2e-05 (inactive) | 0.00483 (inactive) | active; no signal in gallbladder and intestine | 8.16% (inactive) | 13.8% (inactive)
COc1ccc(NC(=O)N2CCC(c3nc(-c4cccs4)no3)CC2)cc1 | 486 | -35.7% (inactive) | 1.4% (inactive) | 56.4 | -41.5% (inactive) | 102 | -0.36 (inactive) | -5.2e-05 (inactive) | 0.00458 (inactive) | inactive | -1.92% (inactive) | -22% (inactive)
CN(C)c1ccc(C2C3=C(CCCC3=O)OC3=C2C(=O)CCC3)cc1 | 571 | -6.3% (inactive) | 8.9% (inactive) | 112 | -20.9% (inactive) | 110 | -0.37 (inactive) | -5.2e-05 (inactive) | 0.00729 (inactive) | inactive | 14.3% (inactive) | 17% (inactive)
C#CCOC(=O)C1C2C=CC(C2)C1C(=O)O (centres undefined) | 394 | 9.9% (inactive) | 7.3% (inactive) | 87.7 | -317% (inactive) | 115 | -0.341 (inactive) | -6.5e-05 (inactive) | 0.00609 (inactive) | inactive | 4.82% (inactive) | 0.62% (inactive)
CCC(=O)N(Cc1ccco1)c1nc(-c2cc(OC)ccc2OC)cs1 | 643 | -8% (inactive) | 18.8% (inactive) | 100 | -11.7% (inactive) | 101 | -0.397 (inactive) | -4.8e-05 (inactive) | 0.00497 (inactive) | inactive | 8.75% (inactive) | 7.6% (inactive)
COc1ccccc1NC(=O)NCc1ccc2c(c1)OCO2 | 361 | -9.8% (inactive) | 25.8% (inactive) | 97 | 37.9% (inactive) | 78.8 | -0.341 (inactive) | -2.6e-05 (inactive) | 0.0055 (inactive) | inactive | 10.7% (inactive) | 17.5% (inactive)
CC(=O)Nc1ccc(NC(=O)Cn2cnc3c(cnn3C(C)(C)C)c2=O)cc1 | 586 | -3.3% (inactive) | 8.4% (inactive) | 104 | 0.5% (inactive) | 111 | -0.37 (inactive) | -4e-05 (inactive) | 0.00604 (inactive) | inactive | 2.03% (inactive) | 2.5% (inactive)
COCCNC(=O)C(c1ccc(C)o1)N(Cc1cccs1)C(=O)c1snc(C(N)=O)c1N (centres undefined) | 387 | 3.5% (inactive) | 6.6% (inactive) | 96.3 | -93.7% (inactive) | 117 | -0.379 (inactive) | -4.3e-05 (inactive) | 0.00484 (inactive) | inactive | -13.8% (inactive) | -11.9% (inactive)
COc1ccc(OC)c(NS(=O)(=O)Cc2ccccc2)c1 | 356 | 6.3% (inactive) | -14.8% (inactive) | 110 | -73.7% (inactive) | 120 | -0.424 (inactive) | -1.8e-05 (inactive) | 0.00242 (inactive) | inactive | 13.9% (inactive) | 16.5% (inactive)
c1ccc(-c2nnc(SCc3nc4ccccc4[nH]3)o2)cc1 | 285 | 8.2% (inactive) | -3.4% (inactive) | 94.1 | 34.3% (inactive) | 87.8 | -0.304 (inactive) | -1.4e-05 (inactive) | 0.00613 (inactive) | inactive | 12.6% (inactive) | -7.21% (inactive)
Cc1cccc(OCC(=O)Nc2cc(C)ccc2O)c1 | 311 | 0.5% (inactive) | -9.5% (inactive) | 95.3 | -15.1% (inactive) | 87.8 | -0.446 (inactive) | -2.2e-05 (inactive) | 0.00484 (inactive) | inactive | 10.8% (inactive) | 15.6% (inactive)
O=C(Nc1ccccc1C(=O)O)c1cccc(NC(=O)c2ccc(Br)o2)c1 | 489 | -9.3% (inactive) | -2.4% (inactive) | 99.2 | -26.5% (inactive) | 161 | -0.441 (inactive) | -4e-05 (inactive) | 0.00477 (inactive) | inactive | 6.35% (inactive) | 8.3% (inactive)
CCOc1ccc(NC(=O)COC(=O)Cn2cnnn2)cc1OCC | 373 | -19.6% (inactive) | 11.4% (inactive) | 57.8 | 33.9% (inactive) | 72.6 | -0.468 (inactive) | -2.6e-05 (inactive) | 0.00481 (inactive) | inactive | 10.8% (inactive) | 9.82% (inactive)
c1ccc2c(SCc3cn4cccnc4n3)ncnc2c1 | 553 | -14.3% (inactive) | 0.5% (inactive) | 109 | 6.3% (inactive) | 93.9 | -0.341 (inactive) | -5.7e-05 (inactive) | 0.00553 (inactive) | inactive | 3.66% (inactive) | -0.28% (inactive)
Cc1cc(C)nc(N2CCC(C(=O)Nc3ccc(Oc4ccccc4)cc3)CC2)n1 | 706 | -15% (inactive) | -11% (inactive) | 122 | -54.3% (inactive) | 116 | -0.432 (inactive) | -5.6e-05 (inactive) | 0.00595 (inactive) | inactive | 13% (inactive) | 11% (inactive)
CCN(CC)C(=O)C1CCN(CC2CC=CCC2)CC1 (centres undefined) | 377 | -8.2% (inactive) | 12.3% (inactive) | 110 | -22.3% (inactive) | 76.6 | -0.361 (inactive) | 2.7e-06 (inactive) | 0.00638 (inactive) | inactive | -1.94% (inactive) | 9.42% (inactive)
Cc1cc(C)n2nc(SCC(=O)N(C)Cc3ccccc3)nc2n1 | 407 | 7.4% (inactive) | -27.8% (inactive) | 116 | -18.9% (inactive) | 115 | -0.435 (inactive) | -6.2e-06 (inactive) | 0.00539 (inactive) | inactive | -13.5% (inactive) | -9.42% (inactive)
COc1ccc(C(NC(C)=O)c2ccc3cccnc3c2O)c(OC)c1 (centres undefined) | 444 | 2.1% (inactive) | -3% (inactive) | 90.6 | 23.6% (inactive) | 111 | -0.37 (inactive) | -5.8e-05 (inactive) | 0.00602 (inactive) | inactive | -12.8% (inactive) | 61.9% (active)
CCN1CCN(c2nc3c(c(=O)n(C)c(=O)n3C)n2Cc2cccc3ccccc23)CC1 | 471 | -6% (inactive) | 14.8% (inactive) | 85.1 | 35.5% (inactive) | 80.6 | -0.46 (inactive) | -5.6e-05 (inactive) | 0.00535 (inactive) | inactive | 12.4% (inactive) | 18.7% (inactive)
C1=C(CCNc2ncnc3c2cnn3-c2ccccc2)CCCC1 | 355 | 2.8% (inactive) | 17.1% (inactive) | 91.5 | -22.4% (inactive) | 124 | -0.375 (inactive) | -6.3e-05 (inactive) | 0.00514 (inactive) | inactive | -36.5% (inactive) | -142% (inactive)
CN/C=C1\C(=O)C(C)(C)Oc2ccc3ccc(=O)oc3c21 | 544 | -12.4% (inactive) | -24.8% (inactive) | 101 | -38.4% (inactive) | 129 | -0.384 (inactive) | -2.1e-05 (inactive) | 0.00506 (inactive) | inactive | 8.59% (inactive) | 8.49% (inactive)
COc1ccc(Cl)c(NC(=O)NCCN2CCN(c3ccccc3)CC2)c1 | 410 | 1.8% (inactive) | 1% (inactive) | 99.5 | -12.8% (inactive) | 119 | -0.29 (inactive) | -1.7e-05 (inactive) | 0.00501 (inactive) | inactive | 15.2% (inactive) | 23.5% (inactive)
c1n[nH]c(SCCCCSc2ncn[nH]2)n1 | 512 | -30.6% (inactive) | -15.1% (inactive) | 108 | 24% (inactive) | 113 | -0.452 (inactive) | -7e-05 (inactive) | 0.00417 (inactive) | inactive | 15.9% (inactive) | 13% (inactive)
C=CCNc1nc2c(c(=O)n(C)c(=O)n2C)n1CCCCCC | 438 | 4.7% (inactive) | -8% (inactive) | 94.9 | 4% (inactive) | 107 | -0.39 (inactive) | -3.7e-05 (inactive) | 0.00457 (inactive) | inactive | 8.07% (inactive) | -34.5% (inactive)
